Data set [1] has as its system Human immunodeficiency virus 2. As to the kind of experiment: Antiviral activity against 100 TCID50 wild-type Human immunodeficiency virus type 2 ROD infected in C8166 cells assessed as inhibition of syncytia formation after 4 days by microscopic analysis. Type of data set: functional, organism-based. The following applies: Human immunodeficiency virus 2, ISOLATE ROD, C8166, 96 h.

For data set [2], the system named is Human immunodeficiency virus 1. As to the kind of experiment: Antiviral activity against 125 TCID50 wild type HIV1 LAI infected in human H9 cells assessed as reduction in viral replication measured on day 7 post infection by reverse transcriptase activity. Type of data set: functional, organism-based. The settings on record: Human immunodeficiency virus 1, LAI, H9, 168 h. In short, it runs like this:
(§1)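 PHA-P-activated PBMC (1.5 × 10^5; donor cells stimulated 3 days with 1 μg/mL PHA-P plus 5 IU/mL IL-2) or H9 cells (5 × 10^5) in RPMI-1640/10% FCS. Cells pre-treated 30 min with graded compound concentrations, then infected with HIV-1 LAI (100 or 125 TCID50). Supernatant RT activity read on day 7. EC50 from quadratic fit of % inhibition; triplicates, PBMC repeated with a second donor.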

Data set [3] relates to Human immunodeficiency virus 1. The data set is described as follows: Antiviral activity against 100 TCID50 wild type HIV1 LAI infected in human PBMC assessed as reduction in viral replication measured on day 7 post infection by reverse transcriptase activity. Format: functional, organism-based. The following applies: Human immunodeficiency virus 1, LAI, 168 h. In short, it runs like this:
as §1

The nature of data set [4]: Cytotoxicity against […]-activated human H9 cells on day 7 by MTT assay. Format: cell-based. In short, it runs like this:
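Uninfected PHA-P-activated PBMC and H9 cells exposed to graded compound concentrations. Viability by MTT on day 7. CC50 from quadratic fit of % viability against concentration; triplicates.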
A general note: Tetrazolium dyes change colour on reduction, which living cells bring about.

Data set [5] relates to Human immunodeficiency virus 1. As to the kind of experiment: Antiviral activity against HIV1 clade F isolate 2338 infected in human H9 cells assessed as inhibition of viral replication. Format: functional, organism-based. The settings on record: Human immunodeficiency virus 1, clade F isolate 2338, H9. In short, it runs like this:
(§2)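 H9 cells infected with HIV-1 clinical isolates of clades A, B, C, D, A/E, F and G, in the presence of graded compound concentrations. EC50 is the concentration reducing viral replication by 50%.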

The subject of data set [6] is Human immunodeficiency virus 1. The data set is described as follows: Antiviral activity against HIV1 clade G isolate 3187 infected in human H9 cells assessed as inhibition of viral replication. Type of data set: functional, organism-based. The settings on record: Human immunodeficiency virus 1, clade G isolate 3187, H9. In short, it runs like this: as §2
Another data set concerns Influenza A virus. The data set is described as follows: Antiviral activity against influenza A virus. Type of data set: functional, organism-based.
Another data set relates to Sindbis virus. As to the kind of experiment: Antiviral activity against Sindbis virus infected in african green monkey Vero cells assessed as inhibition of virus-induced cytopathic effect up to 200 uM measured on day 3 post infection by microscopic analysis. Type of data set: functional, organism-based. In short, it runs like this: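 Confluent Vero cell monolayers inoculated with 100 CCID50 of virus. Compound added after 1–2 h adsorption, tested up to 200 μM. Microscopic CPE scoring on day 3 post infection versus untreated controls.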
On the technique in general: Damage to the host cells serves as the signal in cytopathic effect assays.

The next data set relates to Vero. The data set is described as follows: Cytotoxicity against african green monkey Vero cells up to 200 uM. Type of data set: cell-based. The settings on record: chlorocebus sabaeus. In short, it runs like this: (§3)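 Uninfected confluent Vero, CrFK, HEL or HeLa cultures incubated with serial compound dilutions (up to 200 μM) for the same period as the antiviral assays. Minimal toxic concentration is the lowest giving microscopically detectable alteration of cell morphology.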

A short description of data set [7]: Cytotoxicity against feline kidney CRFK cells up to 200 uM. Type of data set: cell-based, Felis catus. The following applies: cat. Summed up:
as §3

The next data set relates to Human alphaherpesvirus 1. As to the kind of experiment: Antiviral activity against Herpes simplex virus type 1 KOS infected in HEL cells assessed as inhibition of virus-induced cytopathic effect. Type of data set: functional, organism-based. The following applies: Human alphaherpesvirus 1, KOS. In short, it runs like this: (§4)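 Confluent HEL cell monolayers inoculated with 100 CCID50 of virus. Compounds added after a 1–2 h adsorption period. Virus-induced cytopathic effect scored microscopically at 3 days post infection as % of untreated controls. EC50 derived from graphical plots.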

The subject of a further data set is Vaccinia virus. The data set is described as follows: Antiviral activity against Vaccinia virus infected in HEL cells assessed as inhibition of virus-induced cytopathic effect. Format: functional, organism-based. The following applies: Orthopoxvirus vaccinia. Summed up:
as §4

Data set [8] is described as follows: Cytotoxicity against human HEL cells assessed as alteration in cellular morphology by microscopic analysis. Type of data set: cell-based. Summed up: as §3
Data set [9] in a line: Half life of the compound in complete culture medium by HPLC analysis. Type of data set: physicochemical. Summed up: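 Compound diluted to 0.1 mM final in RPMI-1640 with 10% heat-inactivated FCS and incubated at 37 °C up to 24 h. Timed aliquots frozen at −80 °C, then analysed by reverse-phase HPLC with on-line filtration: C18 column, triethylammonium bicarbonate pH 7.5/acetonitrile gradient, detection at 260 nm. Half-life calculated.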

The test system of data set [10] is Human immunodeficiency virus 1. As to the kind of experiment: Ratio EC50 for PMPA to compound for HIV1 clade A isolate 4113 infected in human H9 cells assessed as inhibition of viral replication. Type of data set: functional.
Data set [11] can be described thus: Cytotoxicity against human HuH7 cells. Format: cell-based. The following applies: Huh-7 cells.
Data set [12] relates to Human immunodeficiency virus 1. As to the kind of experiment: Ratio EC50 for PMPA to compound for HIV1 clade B isolate 2056 infected in human H9 cells assessed as inhibition of viral replication. Format: functional.
The test system of data set [13] is Human immunodeficiency virus 1. The data set is described as follows: Ratio EC50 for PMPA to compound for HIV1 clade B isolate 1722 infected in human H9 cells assessed as inhibition of viral replication. Type of data set: functional.
The test system of data set [14] is Human immunodeficiency virus 1. The data set is described as follows: Ratio EC50 for PMPA to compound for HIV1 clade C isolate 2914 infected in human H9 cells assessed as inhibition of viral replication. Format: functional.
Data set [15] has as its system Human immunodeficiency virus 1. The data set is described as follows: Ratio EC50 for PMPA to compound for HIV1 clade C isolate 4110 infected in human H9 cells assessed as inhibition of viral replication. Type of data set: functional.
Data set [16] relates to Human immunodeficiency virus 1. The data set is described as follows: Ratio EC50 for PMPA to compound for HIV1 clade F isolate 2338 infected in human H9 cells assessed as inhibition of viral replication. Format: functional.
Data set [17] concerns Human immunodeficiency virus 1. The data set is described as follows: Ratio EC50 for PMPA to compound for HIV1 clade G isolate 3187 infected in human H9 cells assessed as inhibition of viral replication. Type of data set: functional.
Data set [18] has as its system Hepatitis B virus. As to the kind of experiment: Antiviral activity against Hepatitis B virus infected in human HuH7 cells assessed as reduction in viral DNA level treated day 3 to day 8 post transfection by real time quantitative PCR analysis. Type of data set: functional, organism-based. The following applies: Huh-7.
Data set [19] deals with Hepatitis B virus. As to the kind of experiment: Ratio EC50 for PMEA to compound for Hepatitis B virus infected in human HuH7 cells assessed as reduction in viral DNA level treated day 3 to day 8 post transfection by real time quantitative PCR analysis. Type of data set: functional, Huh-7.
Data set [20] deals with Human immunodeficiency virus 1. The data set is described as follows: Ratio EC50 for PMEA to compound for HIV1 clade A isolate 4113 infected in human H9 cells assessed as inhibition of viral replication. Type of data set: functional. Summed up:
(§5)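 Ratio computed as EC50 of PMEA divided by EC50 of the test compound, both measured against the same clinical isolate in H9 cells.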

Data set [21] has as its system Human immunodeficiency virus 1. As to the kind of experiment: Ratio EC50 for PMEA to compound for HIV1 clade B isolate 2101 infected in human H9 cells assessed as inhibition of viral replication. Format: functional. Summed up:
as §5

Data set [22] relates to Human immunodeficiency virus 1. As to the kind of experiment: Ratio EC50 for PMEA to compound for HIV1 clade B isolate 1722 infected in human H9 cells assessed as inhibition of viral replication. Type of data set: functional. In short, it runs like this: as §5
Data set [23] concerns Human immunodeficiency virus 1. As to the kind of experiment: Ratio EC50 for PMEA to compound for HIV1 clade C isolate 4110 infected in human H9 cells assessed as inhibition of viral replication. Type of data set: functional. In short, it runs like this:
as §5

Data set [24] deals with Human immunodeficiency virus 1. As to the kind of experiment: Ratio EC50 for PMEA to compound for HIV1 clade D isolate 1649 infected in human H9 cells assessed as inhibition of viral replication. Format: functional. In short, it runs like this:
as §5

Data set [25] relates to Human immunodeficiency virus 1. As to the kind of experiment: Ratio EC50 for PMEA to compound for HIV1 clade F isolate 2338 infected in human H9 cells assessed as inhibition of viral replication. Format: functional. Summed up:
as §5

In data set [26] the test system is Human immunodeficiency virus 1. The data set is described as follows: Ratio EC50 for PMEA to compound for HIV1 clade G isolate 3187 infected in human H9 cells assessed as inhibition of viral replication. Format: functional.

Activity calls are given as the source filed them. Where only a bound is given, the exact number is not on record here.

Regarding `C[C@H](Cn1cnc2c(N)ncnc21)OCP(=O)([O-])[S-].[Na+].[Na+]` (stereo partly specified), the EC50 (as a rule, the concentration giving half of the maximal effect) in data set [1] was 7.9 µM; in data set [2], 0.38 µM; in data set [3], 4.2 µM; in data set [5], 0.2 µM; in data set [6] it was 0.12 µM; in the data set on Human alphaherpesvirus 1 it was 169 µM. Besides, the EC50 in the data set with Vaccinia virus worked out at 80 µM. Further, in data set [4], the CC50 (usually the concentration that lowers cell viability or growth by half) at 7 day was greater than 100 µM. In addition, the result in the data set with Influenza A virus was inactive. In addition, in the data set on Sindbis virus, the inhibition result was “inactive”. In addition, the Activity result (in the data set on Vero; in data set [7]) was “Non-toxic” each time. Also, the MCC in [8] is greater than 200 µM. The half-life – broadly, the time needed for the level to fall by half in the phase considered – in data set [9] is greater than 24 h. For the same molecule, the “Ratio EC50” value was 1.25 in data set [10]; 2.77 in [12]; 1.35 in data set [13]; 0.89 in [14]; 1.54 in [15]; 0.2 in data set [16]. In data set [17], the “Ratio EC50” value was found to be 1.25. This molecule also gave a CC50 in data set [11] greater than 150 µM.
With `Nc1ncnc2c1ncn2CCOCP(=O)([O-])[S-].[Na+].[Na+]` (stereo unspecified), the EC50 in data set [1] stood at 23 µM; in data set [2], 1.9 µM; in [3] it was 14 µM; in data set [5], 0.22 µM; in data set [6] it was 0.88 µM; with Hepatitis B virus [18] it was 4.5 µM. Further, the EC50 in the data set on Human alphaherpesvirus 1 came out at 40 µM; with Vaccinia virus, 84 µM. The molecule also came in with a half-maximal cytotoxic concentration (CC50) at 7 day in [4] greater than 30 µM. Moreover, the result with Influenza A virus was inactive. Also, the inhibition result with Sindbis virus is “inactive”. In addition, the Activity entry (in the data set on Vero; in data set [7]) was “Non-toxic” in each case. Moreover, in data set [8], the MCC is greater than 200 µM. The half-life in data set [9] was greater than 24 h. In addition, the “Ratio EC50” value in the data set with Hepatitis B virus [19] worked out at 1.5; in data set [20], 10.8; in [21], 7.16; in data set [22], 0.66; in data set [23], 6; in [24], 0.11. The “Ratio EC50” value in data set [25] is reported as 0.86; in data set [26], 0.25. This molecule also came in with a half-maximal cytotoxic concentration (CC50) in data set [11] greater than 150 µM.

These data come from ChEMBL document CHEMBL1828528, “Acyclic nucleoside thiophosphonates as potent inhibitors of HIV and HBV replication” (Eur J Med Chem, 2011).
